Key:
Type in all cases: functional
Mus musculus [1] = species on record: Mus musculus; experiment: 50 percent inhibitory concentration of compound to inhibit nitric oxide production induced by IFN-gamma in mouse macrophages
Outline: (§1)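 Peritoneal macrophages from female CD-1 mice (5-10 weeks old) were harvested 4 days after ip injection of 2 mL 4% thioglycollate. Cells were seeded at 2×10^5/well and incubated 48 h with 20 ng/mL recombinant mouse IFN-γ, with or without compound (DMSO, final ≤0.1%). Compounds were tested over 0.1 pM–1 μM (10-fold) or 0.01–40 μM (4-fold). Nitrite in the supernatant was measured by Griess reagent at 550 nm against a sodium nitrite standard, in triplicate. Values are the average of two experiments.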

Mus musculus [2] = species on record: Mus musculus; experiment: 50 percent inhibitory concentration of compound to inhibit nitric oxide production induced by IFN-gamma in mouse macrophages (Not active below 1 uM); outline: as §1
Mus musculus [3] = species on record: Mus musculus; experiment: 50 percent inhibitory concentration of compound to inhibit nitric oxide production induced by IFN-gamma in mouse macrophages (Toxic above 1 uM); outline: as §1
Mus musculus [4] = species on record: Mus musculus; experiment: (§2) Percent inhibition of nitric oxide production induced by IFN-uM concentration; parameters: concentration or dose not given beside the values
Mus musculus [5] = species on record: Mus musculus; experiment: 50 percent inhibitory concentration of compound to inhibit nitric oxide production induced by IFN-gamma in mouse macrophages (Not active below 10 uM); outline: as §1
Mus musculus [6] = species on record: Mus musculus; experiment: 50 percent inhibitory concentration of compound to inhibit nitric oxide production induced by IFN-gamma in mouse macrophages (Toxic above 10 uM); outline: as §1
Mus musculus [7] = species on record: Mus musculus; experiment: as §2
Mus musculus [8] = species on record: Mus musculus; experiment: 50 percent inhibitory concentration of compound to inhibit nitric oxide production induced by IFN-uM); outline: as §1

C[C@@H]1CC[C@]2(C(=O)O)CC[C@]3(C)C(=CC[C@@H]4[C@@]5(C)C=C(C#N)C(=O)C(C)(C)[C@@H]5CC[C@]43C)C2[C@H]1C (stereo partly specified)
IC50 (Mus musculus [1]): 6.2 µM

CC1(C)CC[C@]2(C(=O)O)CC[C@]3(C)C(=CC[C@@H]4[C@@]5(C)C=C(C=O)C(=O)C(C)(C)[C@@H]5CC[C@]43C)C2C1 (stereo partly specified)
IC50 (Mus musculus [2]): Not active below 1 uM | IC50 (Mus musculus [3]): Not active below 1 uM

COC(=O)[C@]12CCC(C)(C)CC1C1=CC[C@@H]3[C@@]4(C)C=CC(=O)C=C4CC[C@@]3(C)[C@]1(C)CC2 (stereo partly specified)
IC50 (Mus musculus [1]): > 40 µM

C[C@@H]1CC[C@]2(C(=O)O)CC[C@]3(C)C(=CC[C@@H]4[C@@]5(C)C=CC(=O)C(C)(C)[C@@H]5CC[C@]43C)C2[C@H]1C (stereo partly specified)
IC50 (Mus musculus [1]): 13 µM | Inhibition (Mus musculus [4]): 41%

COC(=O)[C@]12CC[C@@H](C)[C@H](C)C1C1=CC[C@@H]3[C@@]4(C)C=C(C#N)C(=O)C(C)(C)[C@@H]4CC[C@@]3(C)[C@]1(C)CC2 (stereo partly specified)
IC50 (Mus musculus [1]): 5.1 µM

CC1(C)CC[C@]2(C(=O)O)CC[C@]3(C)C(=CC[C@@H]4[C@@]5(C)C=CC(=O)C=C5CC[C@]43C)C2C1 (stereo partly specified)
IC50 (Mus musculus [1]): 13 µM

C[C@@H]1CCC2(C(=O)O)CC[C@]3(C)C(=CC[C@@H]4[C@@]5(C)CC[C@H](O)C(C)(C)[C@@H]5CC[C@]43C)C2[C@H]1C (stereo partly specified)
IC50 (Mus musculus [5]): Not active below 10 uM | IC50 (Mus musculus [6]): Not active below 10 uM | Inhibition (Mus musculus [4]): 0%

COC(=O)C12CCC(C)(C)CC1C1=CC[C@@H]3[C@@]4(C)C=CC(=O)C(C)(C)[C@@H]4CC[C@@]3(C)[C@]1(C)CC2 (stereo partly specified)
IC50 (Mus musculus [1]): 31 µM | Inhibition (Mus musculus [4]): 19%

CC(=O)OC[C@]12CCC(C)(C)CC1C(=O)[C@](C)([C@]1(C)CC[C@H]3C(C)(C)[C@@H](OC(C)=O)CC[C@]3(C)[C@H]1CC=O)CC2 (stereo partly specified)
Inhibition (Mus musculus [7]): 52%

COC(=O)[C@]12CCC(C)(C)CC1C1=CC[C@@H]3[C@@]4(C)C=C(C=O)C(=O)C(C)(C)[C@@H]4CC[C@@]3(C)[C@]1(C)CC2 (stereo partly specified)
IC50 (Mus musculus [2]): Not active below 1 uM | IC50 (Mus musculus [8]): Not active below 1 uM

Source: ChEMBL document CHEMBL1132938, “Novel synthetic oleanane and ursane triterpenoids with various enone functionalities in ring A as inhibitors of nitric oxide production in mouse macrophages” (J Med Chem, 2000)
